RAD54 inh – RAD54 (human) branch migration inhibition. RAD54 Holliday junction branch migration, FAM/BHQ fluorescence. hit rate 0.14% among 360,000. inhibition, % at 10.4 µM. Q92698;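 active means mean normalized replicate activity at least 40 and at least half of replicates scoring 40 or more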;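 further: 0% = median of neutral control wells and 100% = median of positive control wells; inhibitors cause a drop in the FAM fluorescence signal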
FID counter – fluorescent intercalator displacement, NS3 helicase counter-screen. hit rate 0.17% among 290,000. inhibition, % at 7.9 µM. DNA fluorescent intercalator displacement, fluorescence; in the data active means inhibition above about 37%;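 further: 0% = vehicle and 100% = reference compound; higher means more ethidium bromide displaced from hairpin DNA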
Neddylation inh – inhibitors of human cullin neddylation; P61081+Q13564; TR-FRET cullin neddylation, biochemical; calls only at 25 µM; hit rate 0.58% among 360,000; AID 651699; in the data active means inhibition above about 36%
UBC13 inh – inhibitors of human UBC13 polyubiquitin chain formation | AID 485273 | TR-FRET | inhibition, % at 20 µM | hit rate 0.47% among 330,000 | P61088; in the data active means inhibition above about 45%, passing the limit was not always enough
Apaf1 inhib – blocks human Apaf-1 apoptosome activity. O14727. reconstituted apoptosome caspase-3 activity, DEVD-Rh110 fluorescence. hit rate 0.71% among 330,000. inhibition, % at 20 µM; active means inhibition of at least 40% at 20 µM;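 further: plate controls were DMSO wells for no effect and DEVD-CHO caspase inhibitor wells for full effect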
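detection = Rh110 fluorescence intensity | test system = biochemical Apaf-1 apoptosome reconstitution | also added = cytochrome c and DEVD-Rh110 substrate | schedule = 30 min plus 50 min, RT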
RAD52 anneal inh – blocks human RAD52 DNA annealing. recombinant RAD52 DNA annealing, FRET fluorescence. inhibition, % at 18.7 µM. hit rate 0.46% among 360,000;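 active means every replicate showing at least 50% inhibition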
Neddyl inh conf – confirmation of human cullin neddylation inhibitors; calls only at 25 µM; shares compounds with Neddylation inh; AID 652217; TR-FRET cullin neddylation biochemical assay; hit rate 13% among 1,800; in the data active means inhibition above about 40%;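 further: neddylation substrate is the cullin 1 ring ligase complex with SKP2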
* hit, by the source's call; i = inactive; . = no result given; + = active, no number. Most compounds without a hit are left out; they make up all but 1.6% or so of the library.

SMILES	RAD54 inh	FID counter	Neddylation inh	UBC13 inh	Apaf1 inhib	RAD52 anneal inh	Neddyl inh conf
CC(=O)Nc1ccc2c(c1)C(=O)N(C)[C@H]1CC[C@@H](CC(=O)NCCCN3CCOCC3)O[C@H]1CO2	5	.	.	.	.	-14	.
Cc1ccc(NS(=O)(=O)c2cc(C(=O)N3CCCC3)ccc2C)cc1C	-1	-27	i	8	7	1	.
CCCNC(=O)[C@H]1[C@H](CO)[C@H]2Cn3c(cccc3=O)[C@H]2N1C(=O)CC1CC1	13	.	.	.	.	-5	.
CC(C)NC(=O)N[C@@H]1C=C[C@@H](CC(=O)O)O[C@H]1CO	-7	.	.	.	.	0	.
CN(C)c1cccc(C(=O)OCC(=O)N2CCc3ccccc3C2)c1	.	-42	+	8	12	-11	i
CCN(CC)S(=O)(=O)c1ccc(Cl)c(NC(=O)COC(=O)/C=C/c2ccc(O)c(OC)c2)c1	6	-23	+	-6	11	-3	i
O=C(CCN1CCCCC1)NCC[C@@H]1CC[C@@H](NC(=O)C2CCCCC2)[C@H](CO)O1	.	.	.	.	.	3	.
CC1(C)CC(=O)C2=C(C1)c1c(ccc3ccccc13)NC2c1ccc(Br)o1 (stereo not drawn)	6	-11	+	2	28	.	i
Cc1ccc(N(C(=O)c2snc(C(N)=O)c2N)C(C(=O)NCC2CCCO2)c2ccc3ncccc3c2)cc1 (stereo not drawn)	1	-39	+	41	8	-17	i
O=C(COc1ccc2c3c(c(=O)oc2c1)CCCC3)N[C@@H](Cc1ccccc1)C(=O)O	-11	-20	+	-3	-2	-21	.
CN(C)c1ccc(/C=N/NC(=O)COc2ccccc2)cc1	8	-5	+	19	-5	-26	+
OCC1(CCOc2ccccc2)CCN(Cc2ccccc2C(F)(F)F)CC1	-2	5	i	-11	9	-13	.
CCC(=O)NNC(=S)NC(=O)c1ccc(C)cc1	.	2	i	1	-10	-31	.
CCOC(=O)C1=C(C)NC(C)=C(C(=O)OCC)C1C(=O)OCC(=O)NCCc1ccc(S(N)(=O)=O)cc1	-3	.	+	-1	9	-1	i
CN1CCCCc2c1nc1c(c2N)CCCC1	6	4	+	-1	-2	.	i
CC(C)CC#Cc1ccc2c(c1)O[C@@H](CN(C)C(=O)Cc1cccnc1)[C@@H](C)CN([C@H](C)CO)S2(=O)=O	4	.	.	.	.	2	.
Cc1ccc(-c2nn(-c3ccccc3)cc2C2CC(c3cccs3)=NN2C(=O)CCC(=O)O)cc1 (stereo not drawn)	.	-27	+	-8	23	.	i
COc1ccc(C2=Cc3ccccc3C(CC(=O)C3CC3)N2c2ccc(-c3cc(OC)c(OC)c(OC)c3)cc2)cc1 (stereo not drawn)	.	.	+	.	.	-14	i
COc1cc(/C=C/C2=NNC(=O)CC2)cc(OC)c1OC	12	-10	+	8	0	6	i
CN(C)c1ccc(/C=N/NC(=O)CNC(=O)c2ccco2)cc1	.	-3	+	-7	8	-1	+
C[C@@H]1CN([C@H](C)CO)S(=O)(=O)c2ccc(-c3cccc(F)c3)cc2O[C@H]1CN(C)S(C)(=O)=O	12	.	.	.	.	10	.
Oc1ccc2c(c1)oc1cc(O)ccc12	10	2	+	21	-24	.	i
O=C(Nc1ccc(Cl)c(Cl)c1)c1ccc(Cl)c(Cl)c1	-4	-4	i	-1	5	-12	.
COc1cccc(N(C(=O)c2snc(C(N)=O)c2N)C(C(=O)NCC2CCCO2)c2ccc3ncccc3c2)c1 (stereo not drawn)	9	-40	+	29	4	-29	+
CN(C)CCCNc1c2c(nc3cc(-c4cccc(F)c4)nn13)CCC2	1	22	+	17	-15	1	i
Cc1noc(C)c1NC(=O)N(C)C[C@@H]1Oc2ccc(NS(C)(=O)=O)cc2CC(=O)N([C@@H](C)CO)C[C@@H]1C	5	.	.	.	.	.	.
O=C(C[C@@H]1CC[C@@H]2[C@H](COC[C@@H](O)CN2S(=O)(=O)c2ccc(Cl)cc2)O1)NCCN1CCCC1	-2	.	.	.	.	17	.
CCCC#Cc1ccc([C@@H]2[C@H](CO)N3CCCCN(C(=O)NC4CCCC4)C[C@@H]23)cc1	-5	.	.	.	.	10	.
COc1ccc(OCC(O)CNC(C)c2ccccc2)cc1 (stereo not drawn)	1	2	i	5	9	4	.
